Publication PMC9015489 (Chemmedchem, 2022)

Key:
[1] = Experimental distribution coefficient logD7.4; format: physicochemical; details: pH 7.4
human serum albumin = human serum albumin (Homo sapiens, UniProt P02768); experiment: Plasma protein binding estimated by an HPLC-based method; format: in vitro ADME
NRF2‐ARE pathway = experiment: AREc32 luciferase reporter gene assay; format: cell-based; details: for ARE specificity ratio, SR: SR = IC10/ECIR1.5, AREc32 cells, 24 h exposure
Procedure, shortened: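 AREc32 cells in DMEM+GlutaMAX with 10% FBS and pen/strep, 2650/well, attached 24 h at 37 °C, 5% CO2. Test compound (1×10−15 to 1×10−2 M) for 24 h; tert‐butylhydroquinone as positive control. Luciferase read after PBS washes and Tris/Triton lysis. IR = signal/mean unexposed; ECIR1.5 by linear fit for IR<4. Imaged confluency versus unexposed cells gave IC10 from the linear range.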

[2] = molecular target: human adenosine A2A receptors (Homo sapiens, UniProt P29274); experiment: Radioligand competition binding assay with [3H]CGS-21680
Procedure, shortened: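 Membranes from CHO-S cells recombinantly expressing the human adenosine A2A receptor. Competition with the A2A-selective agonist radioligand [3H]CGS-21680. Test compound run at concentrations from 10 nM to 100 μM. Read-out is % inhibition of radioligand binding, with Ki estimated; n=3.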

SARS‐CoV‐2 (B.3 strain) = experiment: Vero-E6 SARS-CoV-2 plaque reduction assay; format: cell-based
[3] = read-out: % inhibition of radioligand binding

Chain of human serum albumin (P02768 25-609): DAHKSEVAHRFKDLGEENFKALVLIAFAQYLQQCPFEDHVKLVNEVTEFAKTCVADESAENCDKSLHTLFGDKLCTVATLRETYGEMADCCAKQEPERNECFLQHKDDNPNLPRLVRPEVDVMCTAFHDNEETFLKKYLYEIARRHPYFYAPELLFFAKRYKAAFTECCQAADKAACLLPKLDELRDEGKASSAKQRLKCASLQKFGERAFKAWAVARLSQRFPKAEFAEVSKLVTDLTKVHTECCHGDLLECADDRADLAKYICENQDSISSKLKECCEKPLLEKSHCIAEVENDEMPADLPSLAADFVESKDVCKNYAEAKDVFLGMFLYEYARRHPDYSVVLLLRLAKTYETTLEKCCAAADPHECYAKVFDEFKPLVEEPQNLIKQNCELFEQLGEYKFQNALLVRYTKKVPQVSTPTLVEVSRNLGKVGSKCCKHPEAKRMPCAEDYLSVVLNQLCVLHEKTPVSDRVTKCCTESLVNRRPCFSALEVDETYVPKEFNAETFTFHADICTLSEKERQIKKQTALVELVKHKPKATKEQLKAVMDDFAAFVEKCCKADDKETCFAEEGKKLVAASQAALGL
Chain of human adenosine A2A receptors (P29274 whole entry): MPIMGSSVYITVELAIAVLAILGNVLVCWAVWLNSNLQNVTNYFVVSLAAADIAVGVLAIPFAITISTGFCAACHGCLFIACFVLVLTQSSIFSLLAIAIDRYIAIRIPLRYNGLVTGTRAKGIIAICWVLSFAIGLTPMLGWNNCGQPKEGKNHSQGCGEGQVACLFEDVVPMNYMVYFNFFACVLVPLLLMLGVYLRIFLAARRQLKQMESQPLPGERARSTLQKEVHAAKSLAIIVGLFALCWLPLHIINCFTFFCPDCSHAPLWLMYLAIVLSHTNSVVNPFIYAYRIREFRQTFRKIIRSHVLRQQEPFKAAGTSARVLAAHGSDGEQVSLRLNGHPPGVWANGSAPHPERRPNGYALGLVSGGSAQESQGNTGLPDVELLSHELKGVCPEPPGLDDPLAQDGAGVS

Structure (SMILES) | chromatographic logD [1] | fraction unbound (human serum albumin) | ARE specificity ratio, SR (NRF2‐ARE pathway) | further results
C=C1CCC2[C@](C)(C(=O)NCCC)[C@H](O)CC[C@@]2(C)[C@@H]1C/C=C1/C(=O)OC[C@H]1O (stereo partly drawn) [16 a, (1S,2R,4aS,5R)‐2‐Hydroxy‐5‐[(2E)‐2‐[(4S)‐4‐hydroxy‐2‐oxo‐tetrahydrofuran‐3‐ylidene]ethyl]‐1,4 a‐dimethyl‐6‐methylene‐N‐propyl‐decalin‐1‐carboxamide] | 1.9 | 0.17 | 35.6 | –
C=C1CCC2[C@](C)(C(=O)NCCc3ccccc3)[C@H](O)CC[C@@]2(C)[C@@H]1C/C=C1/C(=O)OC[C@H]1O (stereo partly drawn) [16 b, (1S,2R,4aS,5R)‐2‐Hydroxy‐5‐[(2E)‐2‐[(4S)‐4‐hydroxy‐2‐oxo‐tetrahydrofuran‐3‐ylidene]ethyl]‐1,4 a‐dimethyl‐6‐methylene‐N‐(2‐phenylethyl)decalin‐1‐carboxamide] | 2.5 | 0.62 | 10.8 | –
C=C1CCC2[C@](C)(C(=O)NCCOCCOCCOCCOC)[C@H](O)CC[C@@]2(C)[C@@H]1C/C=C1/C(=O)OC[C@H]1O (stereo partly drawn) [16 c, (1S,2R,4aS,5R)‐2‐Hydroxy‐5‐[(2E)‐2‐[(4S)‐4‐hydroxy‐2‐oxo‐tetrahydrofuran‐3‐ylidene]ethyl]‐N‐[2‐[2‐[2‐(2‐methoxy‐ethoxy)ethoxy]ethoxy]ethyl]‐1,4 a‐dimethyl‐6‐methylene‐decalin‐1‐carboxamide] | 1.3 | 0.08 | 13.3 | –
C=C1CC[C@@H]2[C@](C)(CO)[C@H](O)CC[C@@]2(C)[C@@H]1C/C=C1/C(=O)OC[C@H]1O [Compound 1, Andrographolide] | – | – | 19.4 | Ki [2]: > 100 µM; inhibition at 10 µM [2, 3]: 7%; inhibition at 100 µM [2, 3]: 33%; Effect on Vero-E6 cell proliferation (crystal violet staining) (Vero‐E6 cells; at 10 μM): inhibited cell proliferation; Toxicity on attached Vero-E6 cells (Vero‐E6 cells; at any concentration (0.5-10 μM)): did not show toxicity
C=C1CCC2[C@](C)(CO)[C@H](O)CC[C@@]2(C)[C@@H]1CCC1C(=O)OC[C@H]1O (stereo partly drawn) [Compound 11, (4S)‐3‐[2‐[(1R,5R,6R,8aS)‐6‐Hydroxy‐5‐(hydroxymethyl)‐5,8 a‐dimethyl‐2‐methylene‐decalin‐1‐yl]ethyl]‐4‐hydroxy‐tetrahydrofuran‐2‐one] | – | – | – | Anti-SARS-CoV-2 activity (in words) (SARS‐CoV‐2 (B.3 strain)): did not possess anti‐SARS‐CoV‐2 activities
CC(C)(C)c1cc(O)ccc1O [Tert‐butylhydroquinone, reference compound] | – | – | – | ECIR1.5 (NRF2‐ARE pathway; effect concentration causing an induction ratio (IR) of 1.5, linear model, 24 h): 3.4 ± 0.2 µM
